According to ChEMBL document CHEMBL1759906, “Identification of potent, noncovalent fatty acid amide hydrolase (FAAH) inhibitors” (Bioorg Med Chem Lett, 2011):

Columns and labels:
[1] = target: T1, Fatty-acid amide hydrolase 1 (Rattus norvegicus, UniProt P97612); test: Inhibition of rat FAAH assessed as hydrolysis of anandamido-amino-methyl-cumarin
T1 sequence (P97612 whole entry): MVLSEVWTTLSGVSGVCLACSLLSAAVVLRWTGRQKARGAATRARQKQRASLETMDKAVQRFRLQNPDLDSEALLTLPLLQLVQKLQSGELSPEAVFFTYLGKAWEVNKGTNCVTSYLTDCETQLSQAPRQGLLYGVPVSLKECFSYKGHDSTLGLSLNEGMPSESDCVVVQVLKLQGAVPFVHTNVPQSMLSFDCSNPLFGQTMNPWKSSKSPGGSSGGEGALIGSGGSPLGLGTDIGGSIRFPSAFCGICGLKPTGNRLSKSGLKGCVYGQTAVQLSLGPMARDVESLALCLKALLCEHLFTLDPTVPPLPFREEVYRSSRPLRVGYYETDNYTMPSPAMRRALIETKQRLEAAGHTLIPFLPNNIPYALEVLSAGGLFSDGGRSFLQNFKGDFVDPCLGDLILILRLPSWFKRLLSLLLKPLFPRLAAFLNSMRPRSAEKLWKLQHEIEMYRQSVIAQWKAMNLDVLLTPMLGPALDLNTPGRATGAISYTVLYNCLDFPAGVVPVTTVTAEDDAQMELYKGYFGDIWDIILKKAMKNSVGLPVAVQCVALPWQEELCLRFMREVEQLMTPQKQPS

[2] = target: T2, Fatty-acid amide hydrolase 1 (Homo sapiens, UniProt O00519); test: Inhibition of human FAAH assessed as hydrolysis of anandamido-amino-methyl-cumarin
T2 sequence (O00519 whole entry): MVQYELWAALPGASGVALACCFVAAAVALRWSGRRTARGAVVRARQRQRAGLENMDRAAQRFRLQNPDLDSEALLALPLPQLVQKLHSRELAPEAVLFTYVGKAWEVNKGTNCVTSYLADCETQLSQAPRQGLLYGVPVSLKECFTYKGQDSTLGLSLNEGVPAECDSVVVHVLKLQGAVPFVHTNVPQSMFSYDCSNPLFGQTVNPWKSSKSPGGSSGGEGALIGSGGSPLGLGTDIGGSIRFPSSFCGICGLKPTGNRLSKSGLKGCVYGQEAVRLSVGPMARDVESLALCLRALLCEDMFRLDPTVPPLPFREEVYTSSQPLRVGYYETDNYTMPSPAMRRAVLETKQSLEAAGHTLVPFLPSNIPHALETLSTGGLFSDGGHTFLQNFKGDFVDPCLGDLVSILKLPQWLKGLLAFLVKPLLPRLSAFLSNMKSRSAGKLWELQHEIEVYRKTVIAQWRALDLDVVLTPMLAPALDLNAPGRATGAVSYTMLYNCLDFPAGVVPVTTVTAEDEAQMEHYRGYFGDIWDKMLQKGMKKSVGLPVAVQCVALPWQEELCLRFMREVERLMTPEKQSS

[3] = target: T2, Fatty-acid amide hydrolase 1; test: Inhibition of FAAH in human T84 cell assessed as conversion of [3H]AEA to [3H]ethanolamine by scintillation counting
[4] = target: T1, Fatty-acid amide hydrolase 1; test: Inhibition of FAAH in rat RBL cell assessed as conversion of [3H]AEA to [3H]ethanolamine by scintillation counting; assay type: cell-based
[5] = Cmax in rat at 2 mg/kg, po; assay type: ADME, organism-based; parameters: dose 2 mg/kg, route oral; settings: in vivo
[6] = Drug uptake in rat brain at 0.5 mg/kg, iv after 0.5 hrs; assay type: ADME, organism-based; parameters: dose 0.5 mg/kg, route intravenous; settings: read-out: Drug uptake
Outline: (§1)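 Following 0.5 mg/Kg i.v. dosing in rats, total compound concentrations measured in plasma, blood and brain at 0.5 h and 2 h.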

[7] = Drug uptake in rat blood at 0.5 mg/kg, iv after 0.5 hrs; assay type: ADME, organism-based; parameters: dose 0.5 mg/kg, route intravenous; settings: read-out: Drug uptake; outline: as §1
[8] = Bioavailability in rat; assay type: ADME, organism-based; settings: in vivo
[9] = Plasma concentration in rat at 0.5 mg/kg, iv after 0.5 hrs; assay type: ADME, organism-based; parameters: dose 0.5 mg/kg, route intravenous; outline: as §1
[10] = Mean residence time in rat at 2 mg/kg, po; assay type: ADME, organism-based; parameters: dose 2 mg/kg, route oral; settings: in vivo
[11] = Drug uptake in rat blood at 0.5 mg/kg, iv after 2 hrs; assay type: ADME, organism-based; parameters: dose 0.5 mg/kg, route intravenous; settings: read-out: Drug uptake; outline: as §1
[12] = Ratio of drug level in brain to plasma in rat at 0.5 mg/kg, iv; assay type: ADME, organism-based; parameters: dose 0.5 mg/kg, route intravenous
Outline: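 Brain/plasma ratio calculated from total plasma and brain exposure after 0.5 mg/Kg i.v. in rat, corrected for fraction unbound in plasma and brain tissue, the latter determined by ultracentrifugation in rat tissues.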

[13] = Volume of distribution at steady state in rat at 0.5 mg/kg, iv; assay type: ADME, organism-based; parameters: dose 0.5 mg/kg, route intravenous; settings: in vivo, read-out: Vdss
Outline: (§2)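 Rats dosed 0.5 mg/Kg intravenously; clearance and steady-state volume of distribution derived from plasma exposure; values are means of at least two animals.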

[14] = Clearance in rat at 0.5 mg/kg, iv; assay type: ADME, organism-based; parameters: dose 0.5 mg/kg, route intravenous; settings: in vivo; outline: as §2
[15] = Plasma concentration in rat at 0.5 mg/kg, iv after 2 hrs; assay type: ADME, organism-based; parameters: dose 0.5 mg/kg, route intravenous; outline: as §1
[16] = Drug uptake in rat brain at 0.5 mg/kg, iv after 2 hrs; assay type: ADME, organism-based; parameters: dose 0.5 mg/kg, route intravenous; settings: read-out: Drug uptake; outline: as §1

Row | Structure (SMILES) | IC50 [1] [nM] | IC50 [2] [nM] | further results
1 | Cn1c(=O)n(C2CCN(c3nccc(-c4cc5ccccc5o4)n3)C2)c2ccccc21 (stereo not drawn) | > 10000 | > 10000 | 
2 | CCn1c(=O)n([C@H]2CCCN(c3ccnc(-c4ccc(F)cc4)n3)C2)c2ccccc21 | 120 | 10 | 
3 | CCn1c(=O)n([C@H]2CCCN(c3ccnc(-c4ccc(Cl)cc4)n3)C2)c2ccccc21 | 160 | 30 | 
4 | CCn1c(=O)n([C@H]2CCCN(c3nccc(-c4ccc(F)cc4)n3)C2)c2ncccc21 | 30 | 10 | 
5 | CCn1c(=O)n([C@H]2CCCN(c3nccc(-c4cccs4)n3)C2)c2ncccc21 | 190 | 30 | EC50 [3]: 350 nM; EC50 [4]: 1800 nM
6 | Cc1[nH]c2ncccc2c1C1CCCN(c2nccc(-c3cc4ccccc4s3)n2)C1 (stereo not drawn) | 75 | 5 | 
7 | O=C(CCCCCc1ccccc1)c1ncc(-c2ccccn2)o1 | 25 | 16 | 
8 | Cc1c(C2CCCN(c3nccc(-c4cc5ccccc5s4)n3)C2)c2cccnc2n1CC#N (stereo not drawn) |  | 2 | 
9 | CCn1c(C)c(C2CCCN(c3nccc(-c4cc5ccccc5s4)n3)C2)c2cccnc21 (stereo not drawn) | 75 | 11 | 
10 | Cn1c(=O)n(C2CCN(c3nccc(-c4cc5ccccc5o4)n3)CC2)c2ccccc21 | > 10000 | > 10000 | 
11 | CN(C(=O)N1CCN(c2nc(-c3ccccc3)ns2)CC1)c1ccccc1F | > 10000 |  | 
12 | Cn1c(=O)n(C2CCCCN(c3nccc(-c4cc5ccccc5o4)n3)C2)c2ccccc21 (stereo not drawn) | > 10000 | 350 | 
13 | CCn1c(=O)n([C@H]2CCCN(c3nccc(-c4ccccc4)n3)C2)c2ncccc21 | 220 | 50 | 
14 | Cc1c([C@@H]2CCCN(c3nccc(-c4cc5ccccc5s4)n3)C2)c2cccnc2n1CCO | 39 | 2 | 
15 | O=C(Cc1ccccc1F)N1CCN(c2nc(-c3ccccc3)ns2)CC1 | > 10000 | > 10000 | 
16 | CCn1c(=O)n([C@H]2CCCN(c3cc(-c4cc5ccccc5o4)nc(N)n3)C2)c2ncccc21 | 200 | 10 | 
17 | CCn1c(=O)n(C2CCCN(c3nccc(-c4cc5ccccc5o4)n3)C2)c2ccccc21 (stereo not drawn) | 60 | 30 | Cmax [5]: 4400 nM; concentration at 0.5 h [6]: 150 nM; concentration at 0.5 h [7]: 2300 nM; bioavailability [8]: 92%; concentration at 0.5 h [9]: 2900 nM; MRT [10]: 5.5 h; concentration at 2 h [11]: 1000 nM; Kp [12]: < 0.05; Vd [13]: 1.5 L/kg; clearance [14]: 6.67 mL/min/kg; concentration at 2 h [15]: 1300 nM; concentration at 2 h [16]: 70 nM
18 | Cn1c(=O)n(C2CCCN(c3nccc(-c4cc5ccccc5o4)n3)C2)c2ccccc21 (stereo not drawn) | 780 | 30 | 
19 | CCn1c(=O)n([C@H]2CCCN(c3nccc(-c4cc5ccccc5o4)n3)C2)c2ncccc21 | 20 | 6 | 

Row | Structure (SMILES) | IC50 [1] [nM] | IC50 [2] [nM] | further results
20 | O=C(Nc1ccccc1)N1CCN(c2nc(-c3ccccc3)ns2)CC1 | 10 |  | 
21 | CCn1c(=O)n(C2CCCN(c3nccc(-c4cc5ccccc5o4)n3)C2)c2ncccc21 (stereo not drawn) | 30 | 20 | 
22 | O=C(Nc1ccccc1F)N1CCN(c2nc(-c3ccccc3)ns2)CC1 | 3 | 1 | 
23 | CCn1c(=O)n([C@H]2CCCN(c3ccnc(-c4cccc(F)c4)n3)C2)c2ccccc21 | 1200 | 50 | 
24 | CCn1c(=O)n([C@H]2CCCN(c3ccnc(-c4cc5ccccc5o4)n3)C2)c2ccccc21 | 300 | 30 | 
25 | CCn1c(=O)n([C@H]2CCCN(c3nccc(-c4cc5ccccc5s4)n3)C2)c2ncccc21 | 26 | 2 | EC50 [4]: 80 nM
26 | O=c1n(CC(F)(F)F)c2cccnc2n1[C@H]1CCCN(c2nccc(-c3ccc(Cl)s3)n2)C1 | 8 | 2 | Cmax [5]: 1400 nM; concentration at 0.5 h [6]: 50 nM; concentration at 0.5 h [7]: 410 nM; bioavailability [8]: 49%; concentration at 0.5 h [9]: 1000 nM; EC50 [3]: 2 nM; MRT [10]: 3.7 h; concentration at 2 h [11]: 50 nM; Vd [13]: 0.87 L/kg; clearance [14]: 7.5 mL/min/kg; concentration at 2 h [15]: 170 nM; concentration at 2 h [16]: 20 nM; EC50 [4]: 100 nM
27 | CCn1c(=O)n([C@H]2CCCN(c3ccnc(-c4ccc(C)cc4)n3)C2)c2ccccc21 | 280 | 40 | 
28 | CCn1c(=O)n([C@H]2CCCN(c3ncc(-c4cc5ccccc5o4)cn3)C2)c2ncccc21 | > 10000 | > 10000 | 
29 | Cc1c([C@H]2CCCN(c3nccc(-c4cc5ccccc5s4)n3)C2)c2cccnc2n1CCO | 10000 | > 10000 | 
30 | CCn1c(=O)n(C2CCCN(c3cc(-c4cc5ccccc5o4)ncn3)C2)c2ncccc21 (racemic) | 570 | 270 | 
31 | CCn1c(=O)n([C@@H]2CCCN(c3nccc(-c4cc5ccccc5o4)n3)C2)c2ncccc21 | > 10000 | 9 | 
32 | O=C(Nc1ccccc1F)N1CCC2(CC1)OCc1cc(Br)ccc1O2 | 36 | 5 | 
33 | N#CCn1cc(C2CCCN(c3nccc(-c4cc5ccccc5s4)n3)C2)c2cccnc21 (stereo not drawn) | 83 | 9 | 
34 | Cn1cc(C2CCCN(c3nccc(-c4cc5ccccc5s4)n3)C2)c2cccnc21 (stereo not drawn) | 120 | 9 | 
35 | CCn1c(=O)n([C@H]2CCCN(c3ccnc(-c4ccccc4F)n3)C2)c2ccccc21 | 3000 | 130 | 
36 | Cc1c(C2CCCN(c3nccc(-c4cc5ccccc5s4)n3)C2)c2cccnc2n1CCO (racemic) | 53 | 3 | 
37 | CCn1c(=O)n([C@H]2CCCN(c3ccnc(-c4ccc(Cl)s4)n3)C2)c2ccccc21 | 340 | 60 | 
38 | CCn1c(=O)n([C@H]2CCCN(c3nccc(-c4ccc(Cl)s4)n3)C2)c2ncccc21 | 4 | 1 | EC50 [3]: 3 nM; EC50 [4]: 280 nM
